Assays:
Format in all cases: functional
[1] = system: SF-268; test: Cytotoxicity against human SF268 cells assessed as cell growth at 100 uM after 48 hrs by sulforhodamine B assay; details: SF-268, 48 h, read-out: Activity
Summary of the method: (§1)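 Primary one-dose screen on a three-line panel (MCF7 breast, NCI-H460 lung, SF-268 CNS) at 10^-4 M. Cells were preincubated 24–48 h before a single addition of the agent, followed by 48 h incubation. Endpoint was SRB protein staining, reported as percent growth versus untreated controls.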

[2] = system: MCF7; test: Cytotoxicity against human MCF7 cells assessed as cell growth at 100 uM after 48 hrs by sulforhodamine B assay; details: MCF7, 48 h, read-out: Activity; summary of the method: as §1
[3] = system: NCI-H460; test: Cytotoxicity against human NCI-H460 cells assessed as cell growth at 100 uM after 48 hrs by sulforhodamine B assay; details: NCI-H460, 48 h, read-out: Activity; summary of the method: as §1
[4] = system: CCRF-CEM; test: Growth inhibition of human CCRF-CEM cells after 48 hrs by sulforhodamine B assay; details: for TGI: read-out: pTGI (converted)
Summary of the method: (§2)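 Five-concentration assay in about 60 human tumour lines, using 10-fold dilutions from 10^-4 to 10^-8 M with 48 h continuous exposure and an SRB protein endpoint. Percent growth at each level comes from time-zero, untreated-control and treated absorbances. GI50 is 50% lower net protein increase than control. Values beyond the tested range are given as greater or less than the extreme concentration.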

[5] = system: U-251; test: Growth inhibition of human U251 cells after 48 hrs by sulforhodamine B assay; details: U-251, 48 h; summary of the method: as §2
[6] = system: HOP-62; test: Growth inhibition of human HOP62 cells after 48 hrs by sulforhodamine B assay; details: HOP-62, 48 h; summary of the method: as §2
[7] = system: RPMI-8226; test: Growth inhibition of human RPMI8226 cells after 48 hrs by sulforhodamine B assay; details: RPMI-8226, 48 h; summary of the method: as §2
[8] = system: A549; test: Growth inhibition of human A549 cells after 48 hrs by sulforhodamine B assay; details: A549, 48 h; summary of the method: as §2
[9] = system: HCT-116; test: Growth inhibition of human HCT116 cells after 48 hrs by sulforhodamine B assay; details: HCT-116, 48 h; summary of the method: as §2
[10] = system: NCI-H226; test: Growth inhibition of human NCI-H226 cells after 48 hrs by sulforhodamine B assay; details: NCI-H226, 48 h; summary of the method: as §2
[11] = system: MDA-MB-231; test: Growth inhibition of human MDA-MB-231 cells after 48 hrs by sulforhodamine B assay; details: MDA-MB-231, 48 h; summary of the method: as §2
[12] = system: SN12C; test: Growth inhibition of human SN12C cells after 48 hrs by sulforhodamine B assay; summary of the method: as §2
[13] = system: ACHN; test: Growth inhibition of human ACHN cells after 48 hrs by sulforhodamine B assay; summary of the method: as §2
[14] = system: MOLT-4; test: Growth inhibition of human MOLT4 cells after 48 hrs by sulforhodamine B assay; details: MOLT-4, 48 h; summary of the method: as §2
[15] = system: HOP-92; test: Growth inhibition of human HOP92 cells after 48 hrs by sulforhodamine B assay; details: HOP-92, 48 h; summary of the method: as §2
[16] = Growth inhibition of human Hs 578T cells after 48 hrs by sulforhodamine B assay; summary of the method: as §2
[17] = Growth inhibition of human 786-O cells after 48 hrs by sulforhodamine B assay; details: 786-0, 48 h; summary of the method: as §2
[18] = system: M14; test: Growth inhibition of human M14 cells after 48 hrs by sulforhodamine B assay; details: M14, 48 h; summary of the method: as §2
[19] = read-out: pLC50 (the source's name) (converted)

For `O=C(CN1C(=O)N/C(=C\c2ccc(F)cc2)C1=O)Nc1ccccc1C(F)(F)F`, the growth at 100 µM [1] was 100%, the growth at 100 µM [2] was 87% and the growth at 100 µM [3] was 119%.
`COc1ccc(/C=C2\NC(=O)N(CC(=O)Nc3ccc(OC)cc3)C2=O)cc1` showed a GI50 [4] of 0.195 µM, an LC50 [4] greater than 100 µM and a TGI [4] greater than 100 µM. It also gave a GI50 [5] of 30.9 µM, an LC50 [5] greater than 100 µM and a TGI ([5]; read-out: pTGI (converted)) greater than 100 µM.
In the case of `O=C(CN1C(=O)S/C(=C/c2ccc(Cl)cc2)C1=O)Nc1cccc(C(F)(F)F)c1`, the growth at 100 µM [1] is reported as 110%, the growth at 100 µM [2] is reported as 100% and the growth at 100 µM [3] is reported as 99%.
With `O=C(/C=C1\SC(=O)N(CC(=O)Nc2ccccc2C(F)(F)F)C1=O)Nc1ccc(F)cc1` the growth at 100 µM [1] was 75%, the growth at 100 µM [2] was 74% and the growth at 100 µM [3] was 77%.
With `O=C(CN1C(=O)N/C(=C/c2ccc(Cl)cc2)C1=O)Nc1cccc(C(F)(F)F)c1` the GI50 [6] was 12.6 µM, the LC50 [6] was 69.2 µM and the TGI ([6]; read-out: pTGI (converted)) was 29.5 µM. The GI50 [7] was 10 nM, the LC50 [7] was 28.2 µM and the TGI ([7]; read-out: pTGI (converted)) was 6.92 µM. It also gave a GI50 [8] of 10.7 µM, a CC50 [8, 19] greater than 100 µM and a TGI ([8]; read-out: pTGI) greater than 100 µM. For the same molecule, the GI50 [9] was 13.8 µM, the LC50 [9] was greater than 100 µM and the TGI ([9]; read-out: pTGI (converted)) was 66.1 µM. For the same molecule, the GI50 [10] was 13.2 µM, the CC50 [10, 19] was greater than 100 µM and the TGI ([10]; read-out: pTGI (converted)) was 46.8 µM. It also gave a GI50 [11] of 4.57 µM, an LC50 [11] greater than 100 µM and a TGI ([11]; read-out: pTGI (converted)) of 22.9 µM. For the same molecule, the GI50 [4] was 13.5 µM, the LC50 [4] was greater than 100 µM and the TGI [4] was greater than 100 µM. It also gave a GI50 [12] of 12 µM, an LC50 [12] of 100 µM and a TGI ([12]; read-out: pTGI (converted)) of 34.7 µM. The GI50 [13] was 14.5 µM, the CC50 [13, 19] was 56.2 µM and the TGI ([13]; read-out: pTGI (converted)) was 28.8 µM. The GI50 [14] was 2510 nM, the CC50 [14, 19] was greater than 100 µM and the TGI ([14]; read-out: pTGI (converted)) was greater than 100 µM. For the same molecule, the growth at 100 µM [1] was 100%, the growth at 100 µM [2] was 58% and the GI50 [15] was 5.37 µM. The LC50 [15] was greater than 100 µM, the TGI ([15]; read-out: pTGI (converted)) was 28.8 µM and the GI50 [16] was 10.5 µM. The CC50 [16, 19] was greater than 100 µM, the TGI ([16]; read-out: pTGI (converted)) was 77.6 µM and the GI50 [17] was 13.8 µM. It also gave a CC50 [17, 19] of 89.1 µM, a TGI ([17]; read-out: pTGI (converted)) of 35.5 µM and a GI50 [18] of 14.5 µM. It also gave a CC50 [18, 19] greater than 100 µM, a TGI ([18]; read-out: pTGI) greater than 100 µM and a growth at 100 µM [3] of 4%.
In the case of `O=C(CC1NC(=O)NC1=O)Nc1nccs1` (configuration not stated), the growth at 100 µM [1] is reported as 114%, the growth at 100 µM [2] is reported as 111% and the growth at 100 µM [3] is reported as 108%.
In the case of `O=C(/C=C1\SC(=O)N(CC(=O)Nc2ccc(Cl)cc2)C1=O)Nc1ccc(Cl)cc1`, the growth at 100 µM [1] is reported as 116%, the growth at 100 µM [2] is reported as 111% and the growth at 100 µM [3] is reported as 107%.
For `O=C(CN1C(=O)S/C(=C\C=C\c2ccccc2)C1=O)Nc1ccc(Cl)cc1`, the growth at 100 µM [1] was 98%, the growth at 100 µM [2] was 92% and the growth at 100 µM [3] was 108%.
`O=C(/C=C1\SC(=O)N(CC(=O)Nc2ccccc2C(F)(F)F)C1=O)Nc1ccc(Cl)cc1` gave a growth at 100 µM [1] of 86%, a growth at 100 µM [2] of 61% and a growth at 100 µM [3] of 87%.

From ChEMBL document CHEMBL1153575, “Synthesis and in vitro anticancer activity of 2,4-azolidinedione-acetic acids derivatives” (2009)
